≈ marks a conversion by molar mass, not a printed value. Calls of active or inactive are those of the source. No cut-off for these calls is given here.
Experiments:
Staphylococcus aureus [1] = experiment: Antibacterial activity against Staphylococcus aureus ATCC 29213 assessed as inhibition of bacterial growth measured after 16 hrs by agar plate dilution method; type: functional
How it was run: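 MIC determined by plate dilution against the reference strain; values from at least two independent experiments.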

Staphylococcus aureus [2] = experiment: Antibacterial activity against methicillin sensitive Staphylococcus aureus assessed as inhibition of bacterial growth measured after 16 hrs by agar plate dilution method; type: functional
How it was run: (§1)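 Clinical MSSA and MRSA strains isolated from local hospitals; MIC determined by plate dilution; data from at least two independent experiments.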

Staphylococcus aureus [3] = experiment: Antibacterial activity against methicillin resistant Staphylococcus aureus assessed as inhibition of bacterial growth measured after 16 hrs by agar plate dilution method; type: functional; how it was run: as §1
[4] = biological target: T1, 3-oxoacyl-[acyl-carrier-protein] synthase 2 (Staphylococcus aureus) (UniProt Q5TKS0); experiment: Binding affinity to His6-tagged Staphylococcus aureus FabF expressed in Escherichia coli BL21 (DE3) assessed as decrease in melting temperature at 10 uM by SYPRO orange based differential scanning fluorimetry
T1 sequence (whole entry): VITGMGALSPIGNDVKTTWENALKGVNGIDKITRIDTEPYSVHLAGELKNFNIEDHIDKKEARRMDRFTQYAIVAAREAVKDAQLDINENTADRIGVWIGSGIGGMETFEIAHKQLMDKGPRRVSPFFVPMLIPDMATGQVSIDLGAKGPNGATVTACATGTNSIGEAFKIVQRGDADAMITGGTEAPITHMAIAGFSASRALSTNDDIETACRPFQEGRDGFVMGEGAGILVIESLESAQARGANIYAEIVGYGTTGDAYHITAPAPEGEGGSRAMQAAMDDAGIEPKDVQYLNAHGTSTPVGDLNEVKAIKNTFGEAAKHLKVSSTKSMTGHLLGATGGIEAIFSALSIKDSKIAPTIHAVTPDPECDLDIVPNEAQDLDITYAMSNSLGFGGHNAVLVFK
How it was run: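 S. aureus FabF melting curves were measured by DSF in 20 mM HEPES, 180 mM NaCl, pH 7.5, a buffer selected by screening seven buffers. ΔTm was derived from the melting-temperature shift caused by ligand; n = 4.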

Escherichia coli [5] = experiment: Binding affinity to His6-tagged Escherichia coli FabH expressed in Escherichia coli BL21 (DE3) assessed as decrease in melting temperature at 10 uM by SYPRO orange based differential scanning fluorimetry
How it was run: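 Purified E. coli FabH melting curves were recorded with and without ligand by thermal-shift fluorometry in 1.0 M Tris-HCl, pH 6.8, a buffer chosen from seven screened. ΔTm was taken from the Tm shift; n = 4.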

Staphylococcus aureus [6] = experiment: Antibacterial activity against methicillin resistant Staphylococcus aureus infected in C57BL/6J mouse model of peritonitis assessed as mouse survival by measuring number of mouse at 10 mg/kg, ip administered at 1 and 5 hrs post infection relative to control; type: functional
How it was run: (§2)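 Female C57BL/6J mice infected intraperitoneally with 1.5–2.0 × 10^7 CFU MRSA in 5% w/v hog gastric mucin; n = 5 per group; intraperitoneal treatment at 10 mg/kg at 1 and 5 h post-infection; vancomycin 10 mg/kg as control; survival and kidney bacterial load recorded.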

Staphylococcus aureus [7] = experiment: Antibacterial activity against methicillin resistant Staphylococcus aureus infected in C57BL/6J mouse model of peritonitis assessed as bacterial load in kidney at 10 mg/kg, ip administered at 1 and 5 hrs post infection; type: functional, organism-based; how it was run: as §2
Staphylococcus aureus [8] = experiment: Antibacterial activity against methicillin, macrolide, lincomycin, telithromycin, cipro-bay resistant Staphylococcus aureus assessed as bacterial growth inhibition; type: functional
Staphylococcus aureus [9] = experiment: Antibacterial activity against macrolide, lincomycin, telithromycin resistant and cipro-bay susceptible, methicillin-resistant Staphylococcus aureus assessed as bacterial growth inhibition; type: functional
Staphylococcus aureus [10] = experiment: Antibacterial activity against methicillin, fusidic-acid, macrolide resistant and lincomycin, telithromycin, cipro-bay susceptible Staphylococcus aureus assessed as bacterial growth inhibition; type: functional
Staphylococcus aureus [11] = experiment: Antibacterial activity against methicillin resistant and macrolide, lincomycin, telithromycin, cipro-bay susceptible Staphylococcus aureus assessed as bacterial growth inhibition; type: functional
Enterococcus faecalis = experiment: Antibacterial activity against Enterococcus faecalis ATCC 29212 assessed as inhibition of bacterial growth measured after 16 hrs by agar plate dilution method; type: functional
[12] = Inhibition of Staphylococcus aureus FabB/FabF
[13] = Inhibition of Staphylococcus aureus FabH
Staphylococcus aureus [14] = experiment: Inhibition of Staphylococcus aureus FabH A81V/A111T mutant assessed as bacterial growth inhibition measured after 18 hrs by resazurin dye based broth dilution assay
How it was run: (§3)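 S. aureus strains carrying point mutations in the FabH active site; MIC determined by broth dilution; data from at least two independent experiments.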

Staphylococcus aureus [15] = experiment: Inhibition of Staphylococcus aureus FabH A81V mutant assessed as bacterial growth inhibition measured after 18 hrs by resazurin dye based broth dilution assay; how it was run: as §3
Staphylococcus aureus [16] = experiment: Antibacterial activity against methicillin resistant Staphylococcus aureus assessed as inhibition of bacterial growth measured after 18 hrs in presence of 10% human serum by resazurin dye based broth dilution assay; type: functional
Escherichia coli [17] = experiment: Antibacterial activity against Escherichia coli harboring delta tolC mutant assessed as inhibition of bacterial growth measured after 16 hrs by agar plate dilution method; type: functional
[18] = Binding affinity to His6-tagged Escherichia coli FabF C163Q mutant expressed in Escherichia coli BL21 (DE3) assessed as binding constant measured after 200 sec by isothermal titration calorimetry
How it was run: (§4)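 Ligands were dissolved in PBS (10 mM, pH 7.4) and titrated into E. coli FabF(C163Q) in the same buffer. Protein was at 12 or 14 μM and ligand at 250 μM. Thermodynamic parameters (ΔH, ΔS, ΔG, Kd, n) were calculated from the heat of binding. Runs were done at least three times; one representative run was used.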

Escherichia coli [19] = experiment: Binding affinity to His6-tagged Escherichia coli FabF C163Q mutant expressed in Escherichia coli BL21 (DE3) assessed as stoichiometry ratio measured after 200 sec by isothermal titration calorimetry; how it was run: as §4
Escherichia coli [20] = experiment: Binding affinity to His6-tagged Escherichia coli FabF C163Q mutant expressed in Escherichia coli BL21 (DE3) assessed as change in enthalpy measured after 200 sec by isothermal titration calorimetry; how it was run: as §4
Escherichia coli [21] = experiment: Binding affinity to His6-tagged Escherichia coli FabF C163Q mutant expressed in Escherichia coli BL21 (DE3) assessed as change in entropy measured after 200 sec by isothermal titration calorimetry; how it was run: as §4
Escherichia coli [22] = experiment: Binding affinity to His6-tagged Escherichia coli FabF C163Q mutant expressed in Escherichia coli BL21 (DE3) assessed Gibbs free energy change measured after 200 sec by isothermal titration calorimetry; how it was run: as §4
Staphylococcus aureus [23] = experiment: Antibacterial activity against methicillin resistant Staphylococcus aureus infected in C57BL/6J mouse model of peritonitis assessed as mouse survival at 10 mg/kg, ip administered at 1 and 5 hrs post infection; type: functional, organism-based; how it was run: as §2
Staphylococcus aureus [24] = experiment: Antibacterial activity against methicillin resistant Staphylococcus aureus infected in C57BL/6J mouse model of peritonitis assessed as mouse survival when infected with 2.5x10^7 CFU bacteria at 10 mg/kg, ip administered at 1 and 5 hrs post infection; type: functional, organism-based
How it was run: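 Female C57BL/6J mice given a higher intraperitoneal MRSA inoculum of 2.5 × 10^7 CFU; intraperitoneal treatment at 1 and 5 h post-infection; survival recorded.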

C=CCSC1=C[C@]23CCC(C[C@H]2[C@](C)(CCC(=O)Nc2c(O)ccc(C(=O)O)c2O)C1=O)C(=C)C3 (single isomer, unassigned)
MIC (Staphylococcus aureus [1]): 2 µg/mL (≈ 4.02 µM) | MIC (Staphylococcus aureus [2]): 1 µg/mL (≈ 2.01 µM) | MIC (Staphylococcus aureus [3]): 1 µg/mL (≈ 2.01 µM) | Activity [4]: Active | Activity (Escherichia coli [5]): Active | Activity (Staphylococcus aureus [6]): 80% | Activity (Staphylococcus aureus [7]): Active

C=C1[C@H]2CC[C@@]3(C=CC(=O)[C@@](C)(CCC(=O)Nc4c(O)ccc(C(=O)O)c4O)[C@@H]3C2)[C@H]1O [PLATENCIN A3]
MIC (Staphylococcus aureus [8]): 8 µg/mL (≈ 18.1 µM) | MIC (Staphylococcus aureus [9]): 8 µg/mL (≈ 18.1 µM) | MIC (Staphylococcus aureus [10]): 8 µg/mL (≈ 18.1 µM) | MIC (Staphylococcus aureus [11]): 8 µg/mL (≈ 18.1 µM)

C=C1C[C@@]23C=CC(=O)[C@@](C)(CCC(=O)Nc4c(O)ccc(C(=O)O)c4O)[C@@H]2C[C@@H]1CC3 [PLATENCIN]
MIC (Enterococcus faecalis): 2 µg/mL (≈ 4.7 µM) | IC50 [12]: 4.6 µM | IC50 [13]: 9.2 µM | MIC (Staphylococcus aureus [1]): 1 µg/mL (≈ 2.35 µM) | MIC (Staphylococcus aureus [2]): 1 µg/mL (≈ 2.35 µM) | MIC (Staphylococcus aureus [3]): 1 µg/mL (≈ 2.35 µM) | MIC (Staphylococcus aureus [14]): 32 µg/mL (≈ 75.2 µM) | MIC (Staphylococcus aureus [15]): > 32 µg/mL | MIC (Staphylococcus aureus [16]): 8 µg/mL | MIC (Escherichia coli [17]): 4 µg/mL (≈ 9.4 µM) | Activity [4]: Active | Activity (Escherichia coli [5]): Active | Kd [18]: 0.027 µM | Ratio (Escherichia coli [19]): 1.12 | deltaH (Escherichia coli [20]): -2.84 kcal/mol | -TdeltaS (Escherichia coli [21]): -7.44 kcal/mol | deltaG (Escherichia coli [22]): -10.3 kcal/mol | Activity (Staphylococcus aureus [23]): Active | Activity (Staphylococcus aureus [7]): Active | Activity (Staphylococcus aureus [24]): inactive

— ChEMBL document CHEMBL4765495, “Semisynthesis and Biological Evaluation of Platencin Thioether Derivatives: Dual FabF and FabH Inhibitors against MRSA” (ACS Med Chem Lett, 2021)
